Reference: ChEMBL document CHEMBL5104177, “Discovery and Crystallographic Studies of Trisubstituted Piperazine Derivatives as Non-Covalent SARS-CoV-2 Main Protease Inhibitors with High Target Specificity and Low Toxicity” (J Med Chem, 2022)
Converted amounts (≈) assume the structure as drawn.

How the values were obtained:
[1] = target: Replicase polyprotein 1ab (Severe acute respiratory syndrome coronavirus 2, UniProt P0DTD1); test: Inhibition of SARS-CoV-2 main protease using MCA-AVLQSGFR-Lys(Dnp)-Lys-NH2 as fluorescent substrate preincubated for 10 mins followed by substrate addition and measured every 10 sec for 10 mins by FRET assay
[2] = target: T1, Caspase-3 (Homo sapiens, UniProt P42574); test: Inhibition of human caspase-3 using Ac-Asp-Glu-Val-Asp-pNA as substrate incubated for 60 mins by FRET assay
T1 sequence (P42574 whole entry): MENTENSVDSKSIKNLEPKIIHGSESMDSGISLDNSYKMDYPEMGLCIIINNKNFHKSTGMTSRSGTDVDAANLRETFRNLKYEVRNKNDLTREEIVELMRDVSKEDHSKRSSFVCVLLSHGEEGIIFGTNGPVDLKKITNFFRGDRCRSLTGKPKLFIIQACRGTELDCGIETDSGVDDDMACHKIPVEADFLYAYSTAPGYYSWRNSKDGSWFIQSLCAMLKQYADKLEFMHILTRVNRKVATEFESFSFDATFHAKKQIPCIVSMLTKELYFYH

[3] = test system: SARS-CoV-2; test: Antiviral activity against SARS-CoV-2 infected in Vero E6 cells assessed as inhibition of viral replication incubated for 25 to 26 hrs by EliSpot reader based analysis; format: functional, organism-based; settings: Severe acute respiratory syndrome coronavirus 2, Vero C1008
How it was run: (§1)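 Antiviral assay in SARS-CoV-2-infected Vero E6 cells, with remdesivir and GC-376 as positive controls, n = 3 biological replicates, SD reported. The potency index is EC50(remdesivir)/EC50(test compound), both measured in this assay.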

[4] = test system: SARS-CoV-2; test: Potency index, ratio of remdesivir EC50 to test compound EC50 for Antiviral activity against SARS-CoV-2 infected in Vero E6 cells assessed as inhibition of viral replication incubated for 25 to 26 hrs by EliSpot reader based analysis; format: functional, Severe acute respiratory syndrome coronavirus 2; how it was run: as §1
[5] = target: T2, Cathepsin K (Homo sapiens, UniProt P43235); test: Inhibition of human Cathepsin K using Ac-LR-AMC as fluorogenic substrate incubated for 60 mins by FRET assay
T2 sequence (P43235 whole entry): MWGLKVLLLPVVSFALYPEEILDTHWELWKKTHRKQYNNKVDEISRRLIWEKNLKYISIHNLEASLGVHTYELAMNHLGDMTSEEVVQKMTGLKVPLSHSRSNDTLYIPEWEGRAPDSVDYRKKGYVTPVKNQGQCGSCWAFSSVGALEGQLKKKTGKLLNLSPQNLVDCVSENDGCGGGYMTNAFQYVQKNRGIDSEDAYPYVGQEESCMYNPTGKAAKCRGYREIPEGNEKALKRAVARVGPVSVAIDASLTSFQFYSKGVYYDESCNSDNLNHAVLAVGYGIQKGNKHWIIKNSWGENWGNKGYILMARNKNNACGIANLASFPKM

[6] = target: Procathepsin L (Homo sapiens, UniProt P07711); test: Inhibition of human Cathepsin L using Z-Leu-Arg-AMC as fluorogenic substrate incubated for 60 mins by FRET assay
[7] = target: T3, Cathepsin F (Homo sapiens, UniProt Q9UBX1); test: Inhibition of human Cathepsin F using Z-Phe-Arg-AMC as fluorogenic substrate incubated for 60 mins by FRET assay
T3 sequence (Q9UBX1 whole entry): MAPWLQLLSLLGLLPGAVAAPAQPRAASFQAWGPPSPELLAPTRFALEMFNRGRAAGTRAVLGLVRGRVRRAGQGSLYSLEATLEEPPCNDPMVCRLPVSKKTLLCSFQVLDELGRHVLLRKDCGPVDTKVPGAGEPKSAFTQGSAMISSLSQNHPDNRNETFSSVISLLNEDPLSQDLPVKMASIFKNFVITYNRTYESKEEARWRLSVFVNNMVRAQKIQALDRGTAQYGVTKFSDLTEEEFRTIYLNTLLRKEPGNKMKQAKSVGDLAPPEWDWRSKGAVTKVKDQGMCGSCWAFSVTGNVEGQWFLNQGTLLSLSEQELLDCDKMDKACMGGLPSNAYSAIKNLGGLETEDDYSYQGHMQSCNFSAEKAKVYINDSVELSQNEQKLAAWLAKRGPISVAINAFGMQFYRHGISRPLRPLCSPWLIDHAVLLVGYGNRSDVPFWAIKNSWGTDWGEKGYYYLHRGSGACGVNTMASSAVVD

[8] = target: Cathepsin B (Homo sapiens, UniProt P07858); test: Inhibition of human Cathepsin B using Z-Leu-Arg-AMC as fluorogenic substrate incubated for 60 mins by FRET assay
[9] = Cytotoxicity against African green monkey Vero E6 cells assessed as reduction in cell viability incubated for 26 hrs by celltiter 96 aqueous non-radioactive cell proliferation assay; format: toxicity, cell-based, Vero C1008; settings: chlorocebus sabaeus
How it was run: (§2)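 Cytotoxicity measured in Vero E6 cells run in parallel with the antiviral assay, n = 3 biological replicates, SD reported.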

[10] = Inhibition of SARS-CoV-1 main protease; parameters: species or system Severe acute respiratory syndrome-related coronavirus
How it was run: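 SARS-CoV-1 Mpro inhibition tested in addition to SARS-CoV-2 Mpro. Values are mean ± SD of three independent experiments.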

[11] = Cytotoxicity against African green monkey Vero E6 cells assessed as reduction in cell viability; format: toxicity, cell-based; settings: chlorocebus sabaeus; how it was run: as §2
[12] = Tmax in Sprague-Dawley rat at 10 mg/kg, po measured upto 24 hrs by LC-MS/MS analysis; format: ADME, organism-based; settings: in vivo
How it was run: (§3)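 Single-dose pharmacokinetics in Sprague–Dawley rats: 2 mg/kg given i.v. or 10 mg/kg given orally, in separate arms. Plasma parameters were derived for each route. Oral bioavailability (F) was obtained from the two arms. Values are mean ± SD, n = 3.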

[13] = AUC (0 to infinity) in Sprague-Dawley rat at 10 mg/kg, po measured upto 24 hrs by LC-MS/MS analysis; format: ADME, organism-based; parameters: dose 10 mg/kg, time < 24 hrs, route po; settings: in vivo; how it was run: as §3
[14] = Cmax in Sprague-Dawley rat at 10 mg/kg, po measured upto 24 hrs by LC-MS/MS analysis; format: ADME, organism-based; parameters: time < 24 hrs, dose 10 mg/kg, route po; settings: in vivo; how it was run: as §3
[15] = AUC (0 to infinity) in Sprague-Dawley rat at 2 mg/kg, iv measured upto 24 hrs by LC-MS/MS analysis; format: ADME, organism-based; parameters: dose 2 mg/kg, time < 24 hrs, route iv; settings: in vivo
[16] = Half life in Sprague-Dawley rat at 2 mg/kg, iv measured upto 24 hrs by LC-MS/MS analysis; format: ADME, organism-based; settings: in vivo; how it was run: as §3
[17] = Half life in Sprague-Dawley rat at 10 mg/kg, po measured upto 24 hrs by LC-MS/MS analysis; format: ADME, organism-based; settings: in vivo; how it was run: as §3
[18] = AUC (0 to t) in Sprague-Dawley rat at 2 mg/kg, iv measured upto 24 hrs by LC-MS/MS analysis; format: ADME, organism-based; parameters: dose 2 mg/kg, time < 24 hrs, route iv; settings: in vivo
[19] = Cmax in Sprague-Dawley rat at 2 mg/kg, iv measured upto 24 hrs by LC-MS/MS analysis; format: ADME, organism-based; parameters: dose 2 mg/kg, time < 24 hrs, route iv; settings: in vivo; how it was run: as §3
[20] = C0 in Sprague-Dawley rat at 2 mg/kg, iv measured upto 24 hrs by LC-MS/MS analysis; format: ADME, organism-based; settings: in vivo; how it was run: as §3
[21] = AUC (0 to t) in Sprague-Dawley rat at 10 mg/kg, po measured upto 24 hrs by LC-MS/MS analysis; format: ADME, organism-based; parameters: dose 10 mg/kg, time < 24 hrs, route po; settings: in vivo; how it was run: as §3
[22] = Microsomal stability in human liver microsomes assessed as intrinsic clearance at 1 uM preincubated for 10 mins followed by NADPH addition and measured upto 60 mins by LC-MS/MS analysis; format: ADME, Microsome; settings: time < 70 min, read-out: CLH
[23] = MRT (0 to infinity) in Sprague-Dawley rat at 2 mg/kg, iv measured upto 24 hrs by LC-MS/MS analysis; format: ADME, organism-based; settings: in vivo; how it was run: as §3
[24] = Oral bioavailability in Sprague-Dawley rat at 10 mg/kg measured upto 24 hrs by LC-MS/MS analysis; format: ADME, organism-based; settings: in vivo; how it was run: as §3
[25] = Clearance in Sprague-Dawley rat at 2 mg/kg, iv measured upto 24 hrs by LC-MS/MS analysis; format: ADME, organism-based; settings: in vivo; how it was run: as §3
[26] = MRT (0 to infinity) in Sprague-Dawley rat at 10 mg/kg, po measured upto 24 hrs by LC-MS/MS analysis; format: ADME, organism-based; settings: in vivo; how it was run: as §3
[27] = Tmax in Sprague-Dawley rat at 2 mg/kg, iv measured upto 24 hrs by LC-MS/MS analysis; format: ADME, organism-based; settings: in vivo; how it was run: as §3
[28] = Kinetic solubility of the compound at pH 7.3; format: physicochemical; settings: buffer, read-out: Kinetic_solubility
How it was run: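 Kinetic solubility measured in phosphate buffer at pH 7.3.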

Procathepsin L, sequence (P07711 whole entry): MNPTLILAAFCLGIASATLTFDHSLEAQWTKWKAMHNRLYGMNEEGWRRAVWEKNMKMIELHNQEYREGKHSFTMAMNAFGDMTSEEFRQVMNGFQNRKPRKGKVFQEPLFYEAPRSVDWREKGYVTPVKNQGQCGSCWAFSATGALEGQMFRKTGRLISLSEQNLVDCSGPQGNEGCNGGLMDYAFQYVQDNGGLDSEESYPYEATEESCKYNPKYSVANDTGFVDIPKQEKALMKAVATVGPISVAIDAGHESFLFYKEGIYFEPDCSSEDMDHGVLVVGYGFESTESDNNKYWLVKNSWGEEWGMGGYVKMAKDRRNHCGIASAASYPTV

## O=C(NCc1cccs1)[C@@H]1CN(C(=O)c2cncc3ccccc23)CCN1c1ccc(Cl)c(Cl)c1
[1]
  IC50: 0.44 nM
[2]
  IC50: 50000 nM
[3]
  IC50: 1000 nM
[4]
  Ratio: 2.8
[5]
  IC50: 50000 nM
[6]
  IC50: 50000 nM
[7]
  IC50: 50000 nM
[8]
  IC50: 50000 nM
[9]
  CC50 at 26 h: > 100000 nM

## O=C(NCc1cccs1)C1CN(C(=O)c2cc(=O)[nH]c(=O)[nH]2)CCN1c1ccc(Cl)c(Cl)c1 (racemic)
[1]
  IC50: 0.61 nM

## O=C(NCc1cccs1)[C@@H]1CN(C(=O)c2cc(=O)[nH]c(=O)[nH]2)CCN1Cc1ccc(Cl)cc1Cl
[1]
  IC50: 0.44 nM
[3]
  IC50: > 50000 nM
[10]
  IC50: 1290 nM
[9]
  CC50 at 26 h: > 100000 nM

## O=C(NCc1cccs1)[C@@H]1CN(C(=O)c2cc(=O)[nH]c(=O)[nH]2)CCN1c1ccc(Cl)c(Cl)c1 (racemic)
[1]
  IC50: 0.4 nM
[3]
  IC50: > 50000 nM
[10]
  IC50: 1090 nM
[9]
  CC50 at 26 h: > 100000 nM

## O=C(NCc1ccco1)C1CN(C(=O)c2cc(=O)[nH]c(=O)[nH]2)CCN1Cc1ccc(Cl)cc1Cl (stereo unspecified)
[1]
  IC50: 0.59 nM

## CCC(CC)COC(=O)[C@H](C)N[P@](=O)(OC[C@H]1O[C@@](C#N)(c2ccc3c(N)ncnn23)[C@H](O)[C@@H]1O)Oc1ccccc1
[3]
  IC50: 2800 nM

## O=C(c1cc(=O)[nH]c(=O)[nH]1)N1CCN(c2ccc(Cl)c(Cl)c2)CC1
[3]
  IC50: > 50000 nM
[9]
  CC50 at 26 h: > 100000 nM

## Cn1cnc(Cn2c(=O)[nH]/c(=N\c3cc4cn(C)nc4cc3Cl)n(Cc3cc(F)c(F)cc3F)c2=O)n1
[3]
  IC50: 370 nM
[9]
  CC50 at 26 h: > 100000 nM

## O=C(NCc1ccco1)C1CN(C(=O)c2cc(=O)[nH]c(=O)[nH]2)CCN1c1ccc(Cl)c(Cl)c1 (racemic)
[1]
  IC50: 0.79 nM

## O=C(NCc1ccco1)[C@@H]1CN(C(=O)c2cc(=O)[nH]c(=O)[nH]2)CCN1Cc1ccc(Cl)cc1Cl
[1]
  IC50: 0.48 nM
[10]
  IC50: 1650 nM

## O=C(NCc1ccco1)[C@@H]1CN(C(=O)c2cc(=O)[nH]c(=O)[nH]2)CCN1c1ccc(Cl)c(Cl)c1
[1]
  IC50: 0.35 nM
[3]
  IC50: > 50000 nM
[10]
  IC50: 1000 nM
[9]
  CC50 at 26 h: > 100000 nM

## O=c1[nH]cc(-c2cc(-c3cc(Cl)cc(OCc4ccccc4Cl)c3)c(=O)n(-c3cccnc3)c2)c(=O)[nH]1
[11]
  CC50: 1700 nM

## O=C(NCc1ccco1)[C@H]1CN(C(=O)c2cc(=O)[nH]c(=O)[nH]2)CCN1c1ccc(Cl)c(Cl)c1
[1]
  IC50: 2.98 nM

## CC(C)C[C@H](NC(=O)OCc1ccccc1)C(=O)N[C@@H](C[C@@H]1CCNC1=O)C(O)S(=O)(=O)O (stereo partly specified)
[3]
  IC50: 200 nM
[7]
  IC50: 74 nM

## O=C(NCc1cccs1)[C@@H]1CN(C(=O)c2cccnc2)CCN1c1ccc(Cl)c(Cl)c1
[12]
  Tmax: 30 min
[13]
  AUC: 230 ng·h/mL
[14]
  Cmax: 74.6 ng/mL
[15]
  AUC: 637 ng·h/mL
[1]
  IC50: 0.4 nM
[16]
  half-life: 21.6 min
[17]
  half-life: 104 min
[18]
  AUC(0-t) at 24 h: 627 ng·h/mL
[19]
  Cmax: 1310 ng/mL
[2]
  IC50: 50000 nM
[3]
  IC50: 1100 nM
[20]
  C0 at 24 h: 1760 ng/mL
[21]
  AUC(0-t) at 24 h: 235 ng·h/mL
[22]
  CLint scaled at 1 µM: 994 mL/min/kg
[5]
  IC50: 50000 nM
[23]
  MRT inf: 24 min
[24]
  F: 72%
[6]
  IC50: 50000 nM
[25]
  clearance: 52.3 mL/min/kg
[7]
  IC50: 50000 nM
[8]
  IC50: 50000 nM
[26]
  MRT inf: 147 min
[10]
  IC50: 4610 nM
[27]
  Tmax: 4.8 min
[28]
  solubility kinetic: 4.1 µg/mL (≈ 8.62 µM)
[9]
  CC50 at 26 h: > 100000 nM
